Assay outcomes: PubChem, The Scripps Research Institute Molecular Screening Center
PAFAH1B3 FP inh – PAFAH1B3 (human) inhibition; Q15102; AID 492972; recombinant PAFAH1B3, FP-rhodamine probe, fluorescence polarization; 340,000 compounds, 0.28% hits; inhibition, % at 3.39 µM;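 active = inhibition above the screen-wide average of all tested compounds plus 3 SD, cut at about 25% in these data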
pPAFAH inh – inhibitors of human plasma PAF acetylhydrolase (pPAFAH); Q13093; recombinant pPAFAH, FP-rhodamine probe fluorescence polarization; inhibition, % at 3.39 µM; 330,000 compounds, 1.5% hits; AID 463082;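 active = inhibition above the mean inhibition across the screen plus 3 SD, cut at about 25% in these data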;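 also: inhibitors block binding of the rhodamine activity-based probe so polarization drops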
Target sequence (Q13093 whole entry, looked up): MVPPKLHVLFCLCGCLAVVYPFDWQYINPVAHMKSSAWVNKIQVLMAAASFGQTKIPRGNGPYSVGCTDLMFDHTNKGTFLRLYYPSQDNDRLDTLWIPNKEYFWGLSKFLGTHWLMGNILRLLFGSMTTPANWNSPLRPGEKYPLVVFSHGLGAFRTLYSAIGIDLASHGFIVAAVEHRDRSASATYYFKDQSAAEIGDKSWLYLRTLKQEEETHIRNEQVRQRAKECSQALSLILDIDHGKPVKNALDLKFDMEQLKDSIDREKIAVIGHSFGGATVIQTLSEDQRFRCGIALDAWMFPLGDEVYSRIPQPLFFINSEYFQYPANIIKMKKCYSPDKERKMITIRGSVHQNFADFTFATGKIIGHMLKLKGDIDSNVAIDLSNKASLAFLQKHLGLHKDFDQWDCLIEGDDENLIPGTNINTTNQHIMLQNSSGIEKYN
PAFAH1B2 inh – inhibitors of human PAFAH1B2; P68402; recombinant PAFAH1B2, FP-rhodamine activity probe, fluorescence polarization; inhibition, % at 3.39 µM; 340,000 compounds, 1.2% hits;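 active = inhibition above the mean of all tested compounds plus 3 SD, cut at about 24% in these data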
PAFAH2 FP inh – PAFAH2 (human) inhibition; 340,000 compounds, 0.99% hits; inhibition, % at 3.39 µM; Q99487; recombinant PAFAH2, FP-rhodamine activity probe, fluorescence polarization; AID 492956;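 active = inhibition above the mean over all tested compounds plus 3 SD, cut at about 30% in these data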;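 also: inhibitors block probe labeling of enzyme so polarization drops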
IMP-1 inh – blocks Pseudomonas aeruginosa IMP-1 metallo-beta-lactamase; inhibition, % at 5.6 µM; AID 1556; purified IMP-1, nitrocefin hydrolysis, epi-absorbance fluorescence; 290,000 compounds, 0.45% hits;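 active = inhibition above the mean plus 3 SD of all compounds in the same screening run, cut at about 4.5% in these data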
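assay system = purified recombinant IMP-1 metallo-beta-lactamase enzyme | schedule = 15 min preincubation plus 25 min reaction at 25 °C | signal = Epi-absorbance fluorescence, 480 nm excitation, 530 nm emission | read-out basis = percent inhibition from optical density relative to buffer-blank wells | controls = IMP-1 with DMSO as 0%, enzyme-free DMSO as 100%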
VIM-2 inhibitor – blocks Pseudomonas aeruginosa VIM-2 metallo-beta-lactamase; purified VIM-2, nitrocefin hydrolysis, epi-absorbance fluorescence; AID 1527; inhibition, % at 5.6 µM; 290,000 compounds, 0.89% hits;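 active = inhibition above the mean of all tested compounds plus 3 SD, cutoff set per screening run, cut at about 7.5% in these data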;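 also: red hydrolysis product quenches plate fluorescence so inhibitors raise well fluorescence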
pPAFAH confirm – pPAFAH (human) inhibition, confirmed; shares compounds with pPAFAH inh; inhibition, % at 3.39 µM; recombinant pPAFAH, FP-Rh probe fluorescence polarization; 2,300 compounds, 72% hits;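 active = mean inhibition of the triplicate above the hit cutoff set for the earlier primary screen, cut at about 25% in these data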
Hits are given with their value; n = inactive; x = no result given. In the library only some 3.6% were active in any assay of this set; here they are far more common.

SMILES	PAFAH1B3 FP inh	pPAFAH inh	PAFAH1B2 inh	PAFAH2 FP inh	IMP-1 inh	VIM-2 inhibitor	pPAFAH confirm
OCC[C@H]1C[C@@H](O)[C@H](O)[C@@]2(CCc3ccccc3O2)O1	n	n	n	n	x	x	x
O=S1(=O)N=C(N(CCO)/N=C/c2ccc(Cl)cc2)c2ccccc21	n	n	n	n	n	n	x
CCC(CO)Oc1cc(NC(=O)c2ccc(C)cc2)c2ncn(C(C)C)c2c1 (configuration not stated)	n	n	n	n	x	x	x
CN(C)S(=O)(=O)c1cccc(NC(=S)Nc2ccc3cn[nH]c3c2)c1	n	n	n	n	n	n	x
O=C(C[n+]1ccccc1)N/N=C/c1c(F)cccc1Cl	n	n	n	n	n	n	x
NC(=S)NN=Cc1ccc(-c2ccc(S(=O)(=O)Nc3ncccn3)cc2)o1	31	40	n	34	x	x	n
O=C(Oc1nsnc1N1CCOCC1)N1CCOCC1	n	85	n	31	n	n	89
Cc1cccc(NS(=O)(=O)c2ccc(C)c(C(=O)OCC(=O)Nc3cc(C)on3)c2)c1	n	68	n	n	n	n	62
CC1(C)C(=O)OC(c2cccn2-c2ccc([N+](=O)[O-])cc2)C(C)(C)C1=O (configuration not stated)	n	n	n	n	n	n	x
Cc1c2ccccc2nc2c(F)c(NCCO)c(F)c(F)c12	n	37.1	n	n	n	n	n
CCn1c(C)c(C)c2cc(C(=O)NCCCN3CCCCC3C)ccc21 (configuration not stated)	n	n	n	n	n	n	x
O=C(NCCCN1CCCC1=O)c1ccc(NS(=O)(=O)c2cccc([N+](=O)[O-])c2)cc1	n	n	n	n	x	x	x
Cc1[nH]n(-c2nc(-c3ccccc3F)cc(=O)[nH]2)c(=O)c1CCO	n	41	n	n	n	n	n
COc1ccc(CNC(=O)CN2C(=O)NC3(CCCCCC3)C2=O)cc1	n	61	n	n	x	x	n
CSc1ccccc1OCc1cc(C(=O)N2CCc3c(Cl)cccc3C2)no1	n	n	n	n	n	n	x
Clc1ccc(-c2nnc(N3CCCC3)nn2)cc1	n	50	n	n	n	n	n
O=C(NCCC(=O)N(CCc1ccccc1)Cc1ccccc1)c1ccccc1Cl	n	46	n	n	x	x	n
Cc1ccc(NC(=O)CSc2nnc(-c3ccco3)c(-c3ccco3)n2)cc1	n	48	n	n	n	n	29
N#Cc1ccc(Cl)cc1NC(=O)CNc1cccc(S(=O)(=O)N2CCCC2)c1	n	x	n	n	x	x	x
O=C(O)c1cc(N=Cc2c(O)c3ccccc3oc2=O)ccc1O	n	x	n	n	n	n	x
CSc1nsc(/C=C/Nc2ccc(O)cc2C)c1C#N	n	48	n	n	n	n	n
Cc1nn2c(NCc3ccccn3)cc(C(C)C)nc2c1-c1ccccc1	n	n	n	n	n	n	x
Cc1nc(-c2ccc(O)c(O)c2)cs1	n	35	n	n	n	n	n
COc1cccc(N=Nc2ccc3cccnc3c2O)c1	n	58	n	n	n	n	33
Cc1cccc(NC(=O)CN2CCN(CC(=O)NCc3ccc(Cl)cc3Cl)CC2)c1C	n	n	n	n	x	x	x
SMILES	PAFAH1B3 FP inh	pPAFAH inh	PAFAH1B2 inh	PAFAH2 FP inh	IMP-1 inh	VIM-2 inhibitor	pPAFAH confirm
CCOC(=O)c1c(N)sc(=S)c2c1CCC2	n	49	n	n	12	n	n
CC(=O)c1ccc(S(=O)(=O)N2CCN(C(=O)c3cccc(S(=O)(=O)N4CC(C)OC(C)C4)c3)CC2)cc1 (configuration not stated)	n	x	n	n	x	x	x
CCN(CC(=O)Nc1ccccc1C(F)(F)F)C(=O)c1ccc(N2CCCC2=O)cc1	n	n	n	n	x	x	x
CC1Cc2ccccc2N1C(=O)c1cc2cccnc2n(C)c1=O (configuration not stated)	n	n	n	n	x	x	x
CC(C)C(C(=O)O)N1C(=O)/C(=C/C=C/c2ccco2)SC1=S (configuration not stated)	n	78	n	61	5.8	n	54
CC(NC=O)c1nc2ccccc2n1CCc1ccccc1 (configuration not stated)	n	n	n	n	n	n	x
CCOc1ccc(NC(=O)CSc2nc3[nH]ncc3c(=O)n2-c2ccccc2OC)cc1	n	40.5	n	n	n	n	n
C/C(=N\OCc1nc2ccccc2c(=O)n1/N=C/c1cc(C)cc([N+](=O)[O-])c1O)c1ccccc1	n	45.6	n	n	n	n	n
